FXIIa inh 1536: human FXIIa protease inhibitors, primary screen, biochemical, 1536-well; Coagulation factor XII (Homo sapiens), P00748; inhibition, % at 5 µM; 220,000 tested, 0.3% active; purified FXIIa, Boc-QGR-AMC fluorogenic substrate, 2 h; AID 800, 2007; in the data active = inhibition above about 40%
Target sequence (P00748 20-372 limits assumed): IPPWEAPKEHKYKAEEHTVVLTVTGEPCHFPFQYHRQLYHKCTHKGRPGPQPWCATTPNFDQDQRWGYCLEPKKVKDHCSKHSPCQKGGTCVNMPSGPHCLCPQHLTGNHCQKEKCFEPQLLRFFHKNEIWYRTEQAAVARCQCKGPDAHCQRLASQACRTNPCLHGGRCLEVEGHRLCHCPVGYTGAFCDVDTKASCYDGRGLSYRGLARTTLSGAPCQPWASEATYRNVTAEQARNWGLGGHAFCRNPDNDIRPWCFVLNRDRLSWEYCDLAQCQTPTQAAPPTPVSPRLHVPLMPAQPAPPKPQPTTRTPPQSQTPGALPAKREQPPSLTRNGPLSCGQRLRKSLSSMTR
Target sequence (P00748 373-615 limits assumed): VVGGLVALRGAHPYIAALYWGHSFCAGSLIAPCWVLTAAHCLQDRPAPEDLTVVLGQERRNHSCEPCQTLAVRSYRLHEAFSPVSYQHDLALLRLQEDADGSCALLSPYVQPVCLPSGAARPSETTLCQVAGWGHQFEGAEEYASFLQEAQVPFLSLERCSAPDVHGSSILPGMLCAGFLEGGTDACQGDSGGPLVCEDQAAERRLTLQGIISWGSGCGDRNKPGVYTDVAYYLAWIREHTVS
KLK5 inh: human KLK5 protease inhibitors, primary screen, biochemical, 1536-well | recombinant hK5, fluorogenic AMC substrate cleavage | 210,000 tested, 0.59% active | inhibition, % at 5 µM | Kallikrein-5 (Homo sapiens), Q9Y337;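 active = inhibition of 40% or more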
Thrombin inh: human alpha-thrombin inhibitors, primary screen, counter-screen for coagulation protease inhibitor project, biochemical, 1536-well, fluorogenic AMC substrate. 220,000 tested, 0.26% active. Boc-VPR-AMC fluorogenic substrate cleavage. inhibition, % at 5 µM. Prothrombin (Homo sapiens), P00734;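 active = inhibition at or above 40%; inactive = inhibition below 40%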
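System – human alpha-thrombin protein · Reagent – Boc-VPR-AMC substrate, 15 µM final · Compound – 5 µM single dose in 0.2% DMSO · Schedule – reaction at room temperature · Technique – AMC fluorescence at 355 nm excitation and 460 nm emission · Read-out basis – % inhibition relative to enzyme controls and enzyme-free blanks · Control set – no-compound enzyme wells and no-enzyme blanks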
FXIa inh 1536: human FXIa protease inhibitors, primary screen, biochemical, 1536-well; AID 798, 2007; Coagulation factor XI (Homo sapiens), P03951; purified FXIa, Boc-Glu-Ala-Arg-AMC fluorogenic substrate; inhibition, % at 5 µM; 220,000 tested, 0.14% active;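 active = inhibition of at least 40%; inactive = inhibition below 40%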;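 note: fluorescence of freed AMC excited at 355 nm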
Hits are given with their value; – = inactive; · = not tested or not shown. Hits are enriched below; roughly 1% of the tested compounds scored in any of these assays.

SMILES | FXIIa inh 1536 | KLK5 inh | Thrombin inh | FXIa inh 1536
Cc1cc(/C(N)=N/OC(=O)c2cccc(Cl)c2)no1 | – | – | – | –
CCOC(=O)c1sc2ncn(/N=C/c3cccnc3)c(=O)c2c1C | – | – | – | –
Cc1nn2c(CN(C(=O)COc3ccccc3)c3ccccc3)nnc2c2ccccc12 | – | – | – | –
O=C(NCc1ccccc1)c1sc(=S)n2c1[nH]c(=O)c1ccccc12 | – | 42.8 | – | –
O=C(Nc1ccccc1-c1nnn(CC(=O)N2CCc3ccccc3C2)n1)C1CCC1 | – | 56 | – | –
CCN(CC)CCCNC(=O)Cn1cnc2ccc(S(=O)(=O)N3CCC(C)CC3)cc2c1=O | – | 45 | – | –
CCNC(=S)Nc1ccc(Cl)c([N+](=O)[O-])c1 | – | – | – | –
CC1(C)OC2OC(C(=O)N/N=C/c3cc(Br)ccc3O)C3OC(C)(C)OC3C2O1 (stereo not given) | – | – | – | –
O=C(Nc1ccccc1N1CCOCC1)c1cccc(F)c1 | – | – | – | –
Cc1oc(C(C)(C)C)cc1C(=O)Nc1ccc2c(c1)OCCO2 | – | 40 | – | –
CC(=O)Nc1ccc(NS(=O)(=O)c2ccc(C)cc2)c([N+](=O)[O-])c1 | – | – | – | –
CCN(CC)c1ccc(/C=N/NC(=O)c2cccc(S(=O)(=O)N3CCOCC3)c2)cc1 | – | – | – | –
CCN1CCN(C(=O)c2cnn3c(C(F)F)cc(-c4ccc(C)cc4)nc23)CC1 | – | – | – | –
Cc1cc(C(=O)CSc2nnnn2C)c(C)n1-c1cccc(F)c1 | – | – | 49 | –
CSc1ncc(CN2CCc3c([nH]c4ccccc34)C2c2cccc(O)c2)cn1 (stereo not given) | – | – | – | –
COC(=O)c1ccc2nc(NC(=O)CSCC(=O)OCC(=O)c3ccccc3)sc2c1 | – | – | – | –
COc1ccc(C(=O)Nc2cccc(S(C)(=O)=O)c2)cc1OC | – | 42.7 | – | –
O=C(NCc1ccccc1)c1ccc(Cl)nc1 | – | – | – | 45
Cc1nc(C(C)NC(=O)CCc2nnc(CCCc3ccccc3)o2)c(C)s1 (stereo not given) | – | – | – | –
NS(=O)(=O)c1ccc(Cl)cc1[N+](=O)[O-] | 46 | – | – | 41
O=C(O)CCN1C(=O)C2C3c4ccccc4C(c4ccccc43)[C@@H]2C1=O (stereo not given in full) | 46 | – | – | –
COc1ccc(C2C(C(=O)Nc3ccccc3)=C(C)N=C3SCC(=O)N32)cc1 (stereo not given) | – | – | – | –
O=C(NCCN=C1NS(=O)(=O)c2ccccc21)c1ccco1 | – | 74 | – | –
CCNC(=O)C(=O)NCC1OCCCN1S(=O)(=O)c1cccs1 (stereo not given) | – | – | – | –
COc1ccc(OC)c(Cc2nnc(CCC(=O)N3CCCCCC3)o2)c1 | – | – | – | –
SMILES | FXIIa inh 1536 | KLK5 inh | Thrombin inh | FXIa inh 1536
Cc1cc(/C(N)=N/OC(=O)c2ccc(Cl)cc2)no1 | – | 44 | – | –
Cc1ccc(S(=O)(=O)NN2C(=O)/C(=C/c3cccn3C)SC2=S)cc1 | – | 40.9 | – | –
COc1ccc(CCNC(=O)CSc2nnc(-c3ccc(F)cc3)o2)cc1OC | – | 129.5 | – | –
COc1ccc(NC(=O)C2CCCCN2S(=O)(=O)c2ccc(F)cc2)c(OC)c1 (stereo not given) | – | 40.8 | – | –
CC(=O)NNC(=O)c1sc(=S)n2c1[nH]c(=O)c1sccc12 | – | – | – | –
O=c1oc(-c2ccccc2NS(=O)(=O)c2ccc3ccccc3c2)nc2ccccc12 | – | 59 | – | –
O=C(c1cccc(C(F)(F)F)c1)C1CCCN(C(=O)CCCn2cncn2)C1 (stereo not given) | – | · | – | –
O=C(Nc1ncnc2sc3c(c12)CCCCC3)c1ccccc1 | – | – | – | –
COc1ccc(OC)c(Cc2nnc(CCC(=O)N3CCC(N4CCCCC4)CC3)o2)c1 | – | 44 | – | –
COc1ccc(N2CCN(C(=O)Cn3cnc4c(cnn4-c4ccc(C)cc4)c3=O)CC2)cc1 | – | – | – | –
Cc1csc(NC(=O)C(CC(C)C)NS(=O)(=O)c2ccc3c(c2)oc(=O)n3C)n1 (stereo not given) | 107 | 55 | – | –
Cc1cccc(C)c1NC(=S)N/N=C/c1c(Cl)cccc1Cl | – | – | 50.1 | –
C=C(C)CNC(=S)Nc1cccc(N)n1 | – | 40.8 | – | 48.0
CC1CN(CC(=O)NN=C(c2ccccc2)c2ccccc2)CC(C)O1 (stereo not given) | – | · | – | –
Cc1ccc(-c2cc(C(F)F)n3ncc(C(=O)N4CCN(c5ccccn5)CC4)c3n2)cc1 | – | – | – | –
CSc1ccccc1NC(=O)CN(c1ccccc1Br)S(C)(=O)=O | – | – | – | –
Cc1[nH]n(-c2ncc(-c3ccccc3)s2)c(=O)c1C(c1ccc(Br)cc1)C(C#N)C#N (stereo not given) | – | – | – | –
Cc1cc(C)cc(NC(=S)N(Cc2cccc(Br)c2)CC2CCC(C(=O)O)CC2)c1 (stereo not given) | – | – | – | –
CC1(C)CC2CC(C)(CN2/C=C2/CCCCC2=O)C1 (stereo not given) | – | – | – | –
CC(=O)C1CCC2C3CCC4=CC(=O)CC[C@]4(C)[C@@]3(F)C(O)C[C@]12C (stereo not given in full) | – | – | – | –
CCN(CC)S(=O)(=O)c1ccc2c(c1)nc(CCC(=O)Nc1ccc(N3CCOCC3)cc1)n2C | – | – | · | –
CCOc1ccc(S(=O)(=O)n2ccc(C)n2)c2ccccc12 | – | 49 | – | –
O=C(Nc1cccc(S(=O)(=O)N2CCOCC2)c1)c1ccc2ccccc2n1 | – | – | – | –
COc1ccc(Cn2c(-c3ccc(C)cc3)c[n+]3ccccc23)cc1 | – | – | – | –
O=C(c1cnn(C(=O)COc2ccccc2F)c1)c1cc(F)ccc1O | – | – | – | –
SMILES | FXIIa inh 1536 | KLK5 inh | Thrombin inh | FXIa inh 1536
O=C(COC(=O)c1cc(Br)ccc1O)Nc1cc(S(=O)(=O)N2CCCC2)ccc1Cl | – | – | 45 | –
COC(=O)c1sccc1NC(=O)c1ccc(Cl)s1 | – | – | – | –
NS(=O)(=O)c1cccc(NC(=O)CN2CCN(Cc3ccc4c(c3)OCO4)CC2)c1 | – | – | – | –
O=C(NCC1CCCN(Cc2ccccc2F)C1)c1cccc(C(F)(F)F)c1 (stereo not given) | – | · | – | –
C=C(C)CNC(=S)N/N=C/c1ccc(NC(C)=O)cc1 | – | – | – | –
CCN(CC)CCCN(Cc1cc2cc3c(cc2[nH]c1=O)OCO3)C(=S)Nc1ccccc1OC | – | 52 | 45 | –
CN(C)C(=O)c1cn(N(C)c2ncc(C(F)(F)F)cc2Cl)c(=O)c2ccccc12 | – | – | – | –
CCOC(=O)CN1C(=O)CN(c2ccc(C)c(C)c2)C1=O | – | – | – | –
Cc1cc(=O)oc2cc(NC(=O)CC3(CC(=O)O)CCCC3)ccc12 | – | 52 | – | –
C/C(=N\NS(=O)(=O)c1ccc(C)c([N+](=O)[O-])c1)c1cc2ccccc2o1 | – | 107 | – | –
Nc1ncccc1OCc1ccc(Cl)c(Cl)c1 | – | – | – | –
